The record followed here is ChEMBL document CHEMBL1149296, “Virtual screening of human 5-aminoimidazole-4-carboxamide ribonucleotide transformylase against the NCI diversity set by use of AutoDock to identify novel nonfolate inhibitors” (J Med Chem, 2004).

Molecules are shown by their SMILES. The source made the active and inactive calls. The calls are words filed in the database; no cut-off is given here.

The experiment concerns the target Bifunctional purine biosynthesis protein ATIC (Homo sapiens, UniProt P31939). Kind of experiment: Inhibition of human AICAR Tfase. The procedure, abridged:
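Human ATIC transformylase activity assay run per the cited earlier method. IC50 measured in a mix of 25 nM ATIC, 50 μM AICAR substrate and 8.5 μM 10-formyltetrahydrofolate cofactor, the cofactor made in-house by a modified literature route. Inhibition mode was also examined with 0.1 mg/mL saponin present.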
Turning to `CC(C)[C@H](C)/C=C/[C@@H](C)[C@H]1CC[C@H]2C3=CC=C4C[C@@H](O)CC[C@]4(C)[C@H]3CC[C@]12C`, the result was inactive.

In the case of `C[C@H](CCC(=O)O)[C@H]1CC[C@H]2[C@@H]3CC[C@@H]4C[C@@H](O)CC[C@]4(C)[C@H]3C[C@H](O)[C@]12C`, the result was inactive.

In general, IC50 refers to the concentration that gives 50% inhibition. On to `O=S(=O)(O)c1cc(/N=[N+](\[O-])c2cc(S(=O)(=O)O)c3ccccc3c2)cc2ccccc12`, for which the IC50 stood at 7.8 µM.

Compound `COc1ccc(C(=O)O[C@H]2CC[C@@]3(C)[C@@H]4CC[C@H]5[C@]6(O)C[C@H](O)[C@@]7(O)[C@@H](CN8C[C@@H](C)CC[C@H]8[C@@]7(C)O)[C@]6(O)C[C@@]53O[C@]24O)cc1OC` [VERATRIDINE] yielded a half-inhibitory concentration (IC50) of 231 µM. This IC50 lies about 30-fold higher than the previous one.

Consider `CN1CCN(c2ccc3[nH]c(-c4ccc5[nH]c(-c6ccc(O)cc6)nc5c4)nc3c2)CC1`, for which the outcome was inactive.

Compound `O=S(=O)(O)c1ccc(/N=N/c2ccc(/N=N/c3ccc(O)c4cccc(S(=O)(=O)O)c34)cc2)cc1` registered an IC50 of 11.6 µM.

Take `Nc1cccc2cc(S(=O)(=O)Nc3ccc(C(=O)O)cc3)ccc12`: 4.1 µM corresponded to half-maximal inhibition (IC50).

Consider `C[C@@H]1O[C@@H](O[C@H]2C[C@@H](O)[C@]3(CO)[C@H]4[C@H](O)C[C@]5(C)[C@@H](C6=CC(=O)OC6)CC[C@]5(O)[C@@H]4CC[C@]3(O)C2)[C@H](O)[C@H](O)[C@H]1O`, for which the outcome was inactive.

By Ki is commonly meant a dissociation constant, usually derived from enzyme kinetics or from competition with a known ligand. A low value points to higher affinity. Compound `NS(=O)(=O)c1cccc2cc(/N=N/c3cccc4c(S(=O)(=O)O)cccc34)ccc12` showed an IC50 of 0.6 µM and a Ki of 0.154 µM.

Consider `Cc1ccc(S(=O)(=O)N/N=C2/C=C3CC[C@H]4[C@@H]5CC[C@H]([C@H](C)CCCC(C)C)[C@@]5(C)CC[C@@H]4[C@@]3(C)CC2)cc1`, for which the half-inhibitory concentration (IC50) was 9.6 µM.

In the case of `CC(CC(=O)O)[C@H]1CC[C@@]2(C)[C@@H]3C(=O)C[C@H]4C(C)(C)[C@@H](O)CC[C@]4(C)[C@H]3C(=O)C[C@]12C` (single isomer, unassigned), the result was inactive.

`CC1=NN(c2ccc(S(=O)(=O)O)cc2)C(=O)C1/N=N/c1ccc(S(=O)(=O)Nc2ccccc2)c(C)c1` (stereo not given) came in with an IC50 of 11.6 µM.

For `Cc1ccc(OS(=O)(=O)c2ccc(/N=N/c3c(C)[nH]n(-c4ccc(Cl)cc4S(=O)(=O)O)c3=O)cc2)cc1`, the IC50 is 3.3 µM.

With `Cc1ccc(S(=O)(=O)Nc2cc([N+](=O)[O-])c3scnc3c2)cc1`, the 50% inhibitory concentration (IC50) is 36.1 µM. Compared with the last compound, the IC50 is about 11-fold higher.

In the case of `O=C(O)c1cc(C(=O)C(=O)c2cc(C(=O)O)c(O)c3ccccc23)c2ccccc2c1O`, the IC50 was found to be 8.8 µM.

`Cc1cc(N)ccc1/N=N/c1cc(S(=O)(=O)O)c2cccc(S(=O)(=O)O)c2c1` returned an IC50 of 7.6 µM. The IC50 values of the last two compounds are within 1.5-fold of each other.

Turning to `CC1CCC2N(C1)CC1C3(O)CC45OC6(O)C(O)CCC4(C)C6CCC5C3(O)CC(O)C13C(C)(O)C23O` (stereo not given), the result was inactive.

Turning to `CC(C)(O)/C=C/C(=O)[C@](C)(O)[C@H]1[C@H](O)C[C@@]2(C)[C@@H]3CC=C4[C@@H](C=C(O)C(=O)C4(C)C)[C@]3(C)C(=O)C[C@]12C`, the result was inactive.

On to `CC(=O)Nc1ccc(S(=O)(=O)Nc2cnc3ccccc3n2)cc1`, for which the IC50 is 54.7 µM.

Take `C[C@]12CC[C@H]3[C@@H](CCC4=CC(=O)CC[C@@H]43)[C@@H]1CCC2OC1(O)C(=O)c2ccccc2C1=O` (stereo not given in full): the outcome was inactive.

`CC1=NN(c2cc(Cl)c(S(=O)(=O)O)cc2Cl)C(=O)C1/N=N/c1ccc(S(=O)(=O)O)cc1` (stereo not given) gave an IC50 of 20.1 µM.

The compound `Cc1ccc2nc(-c3ccc(NC(=O)c4ccc(N)cc4)c(S(=O)(=O)O)c3)sc2c1` returned an IC50 of 16.9 µM.

On to `O=C(O)C1=C/C(=C/C(c2ccccc2)c2cc(C(=O)O)c(O)c3ccccc23)c2ccccc2C1=O` (stereo not given), for which the IC50 came out at 204 µM. This IC50 lies about 12-fold higher than the previous one.

In turn, `C[C@]12CC[C@H]3[C@@H](CCC4=CC(=O)CC[C@@]43C)[C@@H]1CC[C@@H]2C(=O)COS(=O)(=O)c1ccc(Br)cc1` registered an IC50 of 13.9 µM.
